Laboratory results reported in ChEMBL document CHEMBL4390639, “Design, Synthesis, and Biological Evaluation of Novel Allosteric Protein Disulfide Isomerase Inhibitors” (J Med Chem, 2019).
Activity calls are given as the source filed them. The rule behind the calls is not given here.

Assays:
U-87 MG [1] = test: Cytotoxicity against human U87MG cells assessed as inhibition of cell growth measured after 72 hrs by MTT assay; format: functional, cell-based, U-87MG ATCC; conditions: Homo sapiens, U-87 MG, 72 h; read-out: IC50
Outline: (§1)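 A172 and NU04 cells were seeded at 4000 cells/well and U87MG at 5000 cells/well, incubated overnight at 37 °C, 5% CO2, then exposed to compound or vehicle for 72 h. MTT (3 mg/mL) was added for 4 h, formazan was dissolved in DMSO, and absorbance was read at 570 nm. IC50 came from nonlinear regression; mean ± SD of at least three experiments.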

A 172 [2] = test: Cytotoxicity against human A172 cells assessed as inhibition of cell growth measured after 72 hrs by MTT assay; format: functional, cell-based; conditions: Homo sapiens, A 172, 72 h; read-out: IC50; outline: as §1
[3] = Cytotoxicity against human NU04 cells assessed as inhibition of cell growth measured after 72 hrs by MTT assay; format: functional, cell-based; conditions: Homo sapiens, 72 h; read-out: IC50; outline: as §1
HFF-1 = test: Cytotoxicity against HFF1 cells assessed as inhibition of cell growth measured after 72 hrs by MTT assay; format: cell-based; conditions: Homo sapiens, HFF-1, 72 h
Outline: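 Cells grown as monolayers at 37 °C, 5% CO2, seeded and left overnight, then exposed to drug or vehicle for 72 h. MTT (20 μL of 3 mg/mL) added for 4 h, supernatant removed, formazan dissolved in DMSO, absorbance read at 570 nm. IC50 from nonlinear regression of log concentration–response curves; at least three independent experiments.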

[4] = Therapeutic ratio of IC50 for HFF1 cells to IC50 for human NU04 cells
Outline: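 Ratio of two growth-inhibition IC50s, HFF-1 normal human fibroblasts over NU04 glioma cells. Cells were grown as monolayers at 37 °C in 5% CO2, with NU04 seeded at 4000 cells/well. After overnight attachment, cells were exposed to compound or vehicle for 72 h. MTT (3 mg/mL) was added for 4 h, and formazan dissolved in DMSO was read at 570 nm. IC50s came from nonlinear regression of log concentration-response curves, with at least three independent experiments.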

[5] = target: T1, Protein disulfide-isomerase (Homo sapiens, UniProt P07237); test: Binding affinity to recombinant human N-terminal His-tagged PDI expressed in Escherichia coli BL21 (DE3) pLysS assessed as change in melting temperature at 100 uM by ROX dye based thermal shift assay
Outline: (§2)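 Purified wild-type, C53S/C397S or H256A PDI at 0.5 mg/mL in 50 mM Tris, pH 7.0, with or without 100 μM compound, was mixed with ROX dye in a 20 µL well. DMSO (5% in buffer) was the control. Samples were heated 25–99 °C at 1 °C/min, and the Boltzmann melting temperature shift versus DMSO was reported. Mean ± SD of three experiments.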
Target sequence in this assay (P07237 18-508 limits assumed): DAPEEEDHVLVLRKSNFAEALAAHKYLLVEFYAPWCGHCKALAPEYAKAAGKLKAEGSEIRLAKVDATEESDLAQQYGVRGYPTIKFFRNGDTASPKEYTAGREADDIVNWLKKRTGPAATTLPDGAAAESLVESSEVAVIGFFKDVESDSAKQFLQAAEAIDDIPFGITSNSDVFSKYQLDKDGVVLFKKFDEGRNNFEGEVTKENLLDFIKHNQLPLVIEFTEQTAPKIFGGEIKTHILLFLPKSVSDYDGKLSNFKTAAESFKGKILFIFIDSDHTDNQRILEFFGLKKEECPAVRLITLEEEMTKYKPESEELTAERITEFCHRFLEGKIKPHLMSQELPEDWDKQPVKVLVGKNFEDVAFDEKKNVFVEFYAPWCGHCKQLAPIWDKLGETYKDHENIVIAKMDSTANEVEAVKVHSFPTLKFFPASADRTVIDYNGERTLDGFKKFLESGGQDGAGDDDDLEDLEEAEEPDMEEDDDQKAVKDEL

[6] = system: Protein disulfide-isomerase (Homo sapiens), P07237 [H256A]; test: Binding affinity to recombinant human N-terminal His-tagged PDI H256A mutant expressed in Escherichia coli BL21 (DE3) pLysS assessed as change in melting temperature at 100 uM by ROX dye based thermal shift assay; outline: as §2
Chain of Protein disulfide-isomerase (Homo sapiens), P07237 [H256A] (P07237 whole entry H256A): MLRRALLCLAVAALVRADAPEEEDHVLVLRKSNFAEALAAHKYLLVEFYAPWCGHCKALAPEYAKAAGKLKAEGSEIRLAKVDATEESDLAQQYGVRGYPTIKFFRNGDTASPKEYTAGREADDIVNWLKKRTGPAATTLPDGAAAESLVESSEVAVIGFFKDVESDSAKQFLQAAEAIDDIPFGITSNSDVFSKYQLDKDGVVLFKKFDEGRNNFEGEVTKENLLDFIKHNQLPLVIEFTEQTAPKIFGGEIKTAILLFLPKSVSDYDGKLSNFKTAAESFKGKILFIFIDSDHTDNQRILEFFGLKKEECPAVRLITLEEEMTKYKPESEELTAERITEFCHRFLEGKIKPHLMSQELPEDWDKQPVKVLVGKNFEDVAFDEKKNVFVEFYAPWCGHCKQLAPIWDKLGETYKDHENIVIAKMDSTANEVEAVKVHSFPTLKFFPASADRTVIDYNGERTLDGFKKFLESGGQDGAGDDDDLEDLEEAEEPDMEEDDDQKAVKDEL

[7] = target: T1, Protein disulfide-isomerase; test: Binding affinity to recombinant human N-terminal His-tagged PDI expressed in Escherichia coli BL21 (DE3) pLysS by isothermal titration calorimetry
Target sequence in this assay (P07237 whole entry): as the sequence (P07237 whole entry H256A) above, with A256H counted along it

[8] = target: Eukaryotic translation initiation factor 2 subunit 1 (Homo sapiens) (UniProt P05198); test: Induction of EIF2alpha phosphorylation in human U87MG cells at 20 uM measured after 2 hrs by Western blot analysis; format: cell-based
Chain of Eukaryotic translation initiation factor 2 subunit 1 (Homo sapiens) (P05198 whole entry): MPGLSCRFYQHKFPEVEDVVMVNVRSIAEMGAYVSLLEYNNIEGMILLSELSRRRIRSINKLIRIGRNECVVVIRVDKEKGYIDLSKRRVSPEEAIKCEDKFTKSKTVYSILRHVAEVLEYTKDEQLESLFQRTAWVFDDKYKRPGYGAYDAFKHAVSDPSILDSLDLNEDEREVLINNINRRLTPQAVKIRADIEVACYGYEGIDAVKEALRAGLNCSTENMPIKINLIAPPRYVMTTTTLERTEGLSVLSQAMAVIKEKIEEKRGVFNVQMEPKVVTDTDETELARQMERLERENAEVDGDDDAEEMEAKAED
Outline: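 eIF2α phosphorylation in U87MG cells after 2 h with 1 µM PACMA31 or 20 µM analogues; tunicamycin 10 µg/mL as comparator. Lysates (Tris/NaCl/Triton/SDS, sonicated) quantified by BCA; 30 µg protein separated on 10% gels, blotted to PVDF, probed for phospho-eIF2α, detected by fluorescence.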

U-87 MG [9] = test: Induction of endoplasmic reticulum stress in human U87MG cells assessed as increase in GRP78 expression at 20 uM measured after 24 hrs by Western blot analysis; format: functional, cell-based; conditions: U-87MG ATCC
Outline: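 ER-stress immunoblot: 0.5 x 10^6 U87MG cells/well treated for 24 h with 20 µM analogues, 1 µM PACMA31 or DMSO; tunicamycin 10 µg/mL for 2 or 24 h as positive control. Lysis in Tris/NaCl/Triton/SDS buffer with sonication; 30 µg protein on 10% gels, transferred to PVDF, GRP78 probed, fluorescence imaging.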

[10] = target: Eukaryotic translation initiation factor 2 subunit 1 (Homo sapiens) (UniProt P05198); test: Induction of EIF2alpha phosphorylation in human A172 cells at 20 uM measured after 2 hrs by Western blot analysis; format: cell-based
A 172 [11] = test: Induction of endoplasmic reticulum stress in human A172 cells assessed as increase in GRP78 expression at 20 uM measured after 24 hrs by Western blot analysis; format: functional, cell-based
A 172 [12] = test: Antimigratory activity against human A172 cells assessed as reduction in cell migration towards wound area at 10 uM measured after 24 hrs by Giemsa staining based microscopic analysis; format: functional
Outline: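 A172 cells plated at 50,000 cells/well, incubated overnight at 37 °C, 5% CO2, then held 24 h in serum-free DMEM. A scratch was made, compounds were added, and cells grew 24 h until DMSO-control wells closed. Cells were Giemsa-stained and imaged at 10X.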

U-87 MG [13] = test: Effect on PDI expression in human U87MG cells at 20 uM measured after 24 hrs by Western blot analysis; format: functional, cell-based; conditions: U-87MG ATCC
A 172 [14] = test: Effect on PDI expression in human A172 cells at 20 uM measured after 24 hrs by Western blot analysis; format: functional, cell-based
A 172 [15] = test: Antimigratory activity against human A172 cells at 30 uM measured after 4 hrs by Giemsa staining based transwell migration assay; format: functional, cell-based
Outline: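 A172 cells (1 x 10^5) were treated with compound and seeded into inserts with 8.0 μm PET membrane in serum-free medium. DMEM with 10% FBS was in the lower well; wells without FBS served as control. After 4 h, migrated cells were Giemsa-stained and imaged at 10X, 5 fields per well.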

U-87 MG [16] = test: Effect on MMP2 expression in human U87MG cells at 10 uM measured after 24 hrs by Western blot analysis; format: functional, cell-based; conditions: U-87MG ATCC
[17] = target: Focal adhesion kinase 1 (Homo sapiens) (UniProt Q05397); test: Effect on FAK phosphorylation in human U87MG cells at 10 uM measured after 24 hrs by Western blot analysis; format: cell-based
Chain of Focal adhesion kinase 1 (Homo sapiens) (Q05397 2-1052 limits assumed): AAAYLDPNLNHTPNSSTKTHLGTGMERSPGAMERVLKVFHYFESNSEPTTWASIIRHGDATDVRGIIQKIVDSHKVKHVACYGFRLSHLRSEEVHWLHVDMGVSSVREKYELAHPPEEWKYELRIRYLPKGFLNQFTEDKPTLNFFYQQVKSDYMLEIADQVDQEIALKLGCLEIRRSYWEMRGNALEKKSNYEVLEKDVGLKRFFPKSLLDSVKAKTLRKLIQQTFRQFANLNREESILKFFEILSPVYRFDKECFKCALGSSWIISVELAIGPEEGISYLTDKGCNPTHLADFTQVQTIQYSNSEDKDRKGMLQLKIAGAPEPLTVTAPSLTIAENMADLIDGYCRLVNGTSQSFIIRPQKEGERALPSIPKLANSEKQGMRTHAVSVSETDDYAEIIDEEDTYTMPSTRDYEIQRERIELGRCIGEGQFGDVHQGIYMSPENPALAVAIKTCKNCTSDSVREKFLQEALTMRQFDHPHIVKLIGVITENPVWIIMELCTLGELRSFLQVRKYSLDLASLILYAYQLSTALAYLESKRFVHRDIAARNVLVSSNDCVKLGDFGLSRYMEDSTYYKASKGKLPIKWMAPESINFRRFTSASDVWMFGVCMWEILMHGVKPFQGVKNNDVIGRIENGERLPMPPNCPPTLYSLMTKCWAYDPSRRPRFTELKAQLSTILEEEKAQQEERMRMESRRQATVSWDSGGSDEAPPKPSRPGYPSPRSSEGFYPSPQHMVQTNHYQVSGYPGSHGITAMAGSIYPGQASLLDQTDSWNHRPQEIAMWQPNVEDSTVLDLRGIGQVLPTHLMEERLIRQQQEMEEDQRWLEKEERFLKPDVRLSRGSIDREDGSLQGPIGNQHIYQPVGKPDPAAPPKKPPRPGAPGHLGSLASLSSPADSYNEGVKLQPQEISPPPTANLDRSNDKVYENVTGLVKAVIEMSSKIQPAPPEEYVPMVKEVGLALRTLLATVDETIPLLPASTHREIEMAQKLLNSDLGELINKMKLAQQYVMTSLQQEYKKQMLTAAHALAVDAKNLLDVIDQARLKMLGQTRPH

[18] = target: T1, Protein disulfide-isomerase; test: Inhibition of recombinant human N-terminal His-tagged PDI expressed in Escherichia coli BL21 (DE3) pLysS at 100 uM measured after 1 hr by ANS dye based fluorescence spectra analysis
Outline: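 ANS spectral scan: PDI incubated with 100 μM compounds or matching DMSO in TBS for 1 h at 37 °C. ANS then added and incubated 20 min at 25 °C in the dark. Fluorescence spectrum recorded with excitation 370 nm, emission 400–700 nm.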
Target sequence in this assay (P07237 18-508 limits assumed): as the sequence (P07237 18-508 limits assumed) above

[19] = target: T1, Protein disulfide-isomerase; test: Inhibition of recombinant human N-terminal His-tagged PDI expressed in Escherichia coli BL21 (DE3) pLysS assessed as reduction in enzyme-mediated bovine insulin aggregation
Target sequence in this assay (P07237 whole entry): as the sequence (P07237 whole entry H256A) above, with A256H counted along it

[20] = target: T1, Protein disulfide-isomerase; test: Binding affinity to recombinant human N-terminal His-tagged PDI expressed in Escherichia coli BL21 (DE3) pLysS assessed as increase in melting temperature by ROX dye based thermal shift assay; outline: as §2
Target sequence in this assay (P07237 18-508 limits assumed): as the sequence (P07237 18-508 limits assumed) above

U-87 MG [21] = test: Down regulation of MMP9 expression in human U87MG cells at 10 uM measured after 24 hrs by Western blot analysis; format: functional, cell-based; conditions: U-87MG ATCC

Compound | IC50 (U-87 MG [1]) | IC50 (A 172 [2]) | IC50 [3] | IC50 (HFF-1) | Ratio IC50 [4] | ΔTm [5] | Activity [6] | Activity [8] | Activity (U-87 MG [9]) | Activity [10] | Activity (A 172 [11]) | Activity (A 172 [12]) | Activity (U-87 MG [13]) | Activity (A 172 [14]) | Activity (A 172 [15]) | Activity (U-87 MG [16]) | Activity [17] | inhibition [18] | IC50 [19] | Activity [20] | other results
N#Cc1cccc(/C=C/C(=O)c2ccc(O)cc2)c1 | 10.3 to 10.7 µM | 16.8 µM | 15.7 µM | 91.2 µM | 5.8 | 2.85 °C | inactive | Active | Active | Active | Active | Active | inactive | inactive | Active | inactive | inactive | Active |  |  | Kd ([7]; read-out: Kd): 9.1 µM
O=C(/C=C/c1ccc(-c2cccnc2)cc1)c1cccc(O)c1 | 10.7 µM | 11 µM | 4.9 µM | 22.5 µM | 4.57 | 2.83 °C | Active | Active | Active | Active | Active | Active | inactive | inactive |  | inactive | inactive | Active | 0.35 µM | Dose-dependent effect | Activity (U-87 MG [21]): Active
CCCCCN(CCCCC)S(=O)(=O)c1ccc(C(=O)/C=C/c2cccc(O)c2)cc1 | 15 µM | 11.3 µM | 7.6 µM | 29.2 µM | 3.85 | 3.58 °C | Active | Active | Active | Active | Active | Active | inactive | inactive | Active | inactive | inactive | Active | 0.81 µM | Dose-dependent effect | Kd [7]: Nd(Insoluble); Activity (U-87 MG [21]): Active
CCCCCN(CCCCC)S(=O)(=O)c1ccc(C(=O)/C=C/c2cccc(C#N)c2)cc1 | 5.6 µM | 9 µM | 5 µM | 3.4 µM | 0.67 | 0.52 °C |  | Active | Active | Active | Active | Active | inactive | inactive | Active | inactive | inactive |  | 0.16 µM |  | Activity (U-87 MG [21]): Active
COC(=O)c1cccc(/C=C/C(=O)c2cccc(O)c2)c1 | 16.5 µM | 19.5 µM | 22.7 µM | 17.4 µM | 0.77 | 1.86 °C | Active | Active | Active | Active | Active | Active | inactive | inactive |  | inactive | inactive | Active | 0.12 µM | Dose-dependent effect | Kd [7]: Nd(Insoluble)
